According to ChEMBL document CHEMBL1138529, “Efficacy, pharmacokinetics, and metabolism of tetrahydroquinoline inhibitors of Plasmodium falciparum protein farnesyltransferase” (Antimicrob Agents Chemother, 2007):

Assays:
[1] = Permeability from apical to basolateral side in human Caco-2 cells; assay type: ADME, cell-based; details: read-out: permeability
[2] = AUC in BALB/c mouse at 50 mg/kg, po; assay type: ADME, organism-based; set-up: dose 50 mg/kg, route oral; details: plasma
In short: (§1)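 Three female BALB/c mice (lines for mice, 8–10 weeks) or three female Sprague-Dawley rats (10–12 weeks) per group; 50 mg/kg oral gavage in 3% EtOH-7% Tween 80-90% normal saline. Plasma sampled at set times (tail bleed in mice, saphenous vein in rats), extracted with acetonitrile plus internal standard, quantified by LC/MS; AUC as mean of three animals.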

[3] = Elimination half life in BALB/c mouse at 50 mg/kg, po; assay type: ADME, organism-based; set-up: dose 50 mg/kg, route oral; details: in vivo, read-out: beta t1/2
In short: (§2)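 50 mg/kg by oral gavage in 3% EtOH-7% Tween 80-90% normal saline to groups of three females (BALB/c mice, 8–10 weeks, tail bleed; Sprague-Dawley rats, 10–12 weeks, saphenous vein). Plasma extracted with acetonitrile/internal standard, LC/MS; means of three animals. Oral elimination half-life depends on absorption rate as well as elimination.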

[4] = Metabolic stability in rat liver microsomes; assay type: ADME, Microsome
In short: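 Pooled female liver microsomes at 0.5 mg/ml in 0.1 M potassium phosphate pH 7.4, 3 mM MgCl2, 1 mM EDTA, with NADPH regenerating system (1 mM NADP+, 5 mM glucose-6-phosphate, 1 U/ml G6PDH). Preincubated 10 min at 37°C, then compound added to 1 μM final. Time points quenched with 3 volumes acetonitrile plus internal standard; parent quantified by LC/MS; half-life reported.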

[5] = AUC in Sprague-Dawley rat at 50 mg/kg, po; assay type: ADME, organism-based; set-up: dose 50 mg/kg, route oral; details: plasma; in short: as §1
[6] = Cmax in Sprague-Dawley rat at 50 mg/kg, po; assay type: ADME, organism-based; set-up: dose 50 mg/kg, route oral; details: in vivo; in short: as §2
[7] = Elimination half life in Sprague-Dawley rat at 50 mg/kg, po; assay type: ADME, organism-based; set-up: dose 50 mg/kg, route oral; details: in vivo, read-out: beta t1/2; in short: as §2
[8] = Inhibition of Plasmodium falciparum protein farnesyltransferase by SPA method
Plasmodium falciparum [9] = test: Antiplasmodial activity against chloroquine-sensitive Plasmodium falciparum 3D7 by [3H]hypoxanthine uptake; assay type: functional; details: read-out: ED50 (the source's name)
In short: (§3)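 Asynchronous cultures at 0.5% parasitemia and 0.5% hematocrit in RPMI 1640 with 20% heat-inactivated human A+ plasma, exposed to serially diluted inhibitor (top final 5 μM, from DMSO stock) under 5% CO2/5% O2/90% N2 at 37°C for 48 h. [3H]hypoxanthine was then added for 24 h and harvested counts were background-subtracted against DMSO-only controls. ED50 came from linear regression, as the mean of duplicates.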

Plasmodium falciparum [10] = test: Antiplasmodial activity against chloroquine-resistant Plasmodium falciparum K1 by [3H]hypoxanthine uptake; assay type: functional; details: read-out: ED50 (the source's name); in short: as §3
[11] = AUC in Sprague-Dawley rat at 2 mg/kg, iv; assay type: ADME, organism-based; set-up: dose 2 mg/kg, route intravenous; details: plasma
In short: (§4)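 Three female Sprague-Dawley rats per group (10–12 weeks), jugular-vein catheterized; 2 mg/kg in 3% EtOH-7% Tween 80-90% normal saline given through the catheter. Plasma drawn from the catheter at set times, acetonitrile extraction with internal standard, LC/MS quantification.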

[12] = Elimination half life in Sprague-Dawley rat at 2 mg/kg, iv; assay type: ADME, organism-based; set-up: dose 2 mg/kg, route intravenous; details: in vivo, read-out: beta t1/2; in short: as §4
[13] = Oral bioavailability in Sprague-Dawley rat; assay type: ADME, organism-based; details: in vivo
In short: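 Female Sprague-Dawley rats, 10-12 weeks, three per group. Oral gavage at 50 mg/kg and jugular-catheter i.v. dose at 2 mg/kg, both in 3% EtOH-7% Tween 80-90% saline. Plasma taken over time, acetonitrile extraction with internal standard, LC/MS. Bioavailability computed as oral AUC/i.v. AUC.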

[14] = Drug metabolism in bile duct cannulated Sprague-Dawley rat assessed as radioactive drug recovery in bile at 35 mg/kg, po after 18 hrs; assay type: ADME, organism-based; set-up: dose 35 mg/kg, route oral; details: in vivo
In short: (§5)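 Male bile-duct- and jugular-cannulated Sprague-Dawley rats (~350 g, three per compound) given 35 mg/kg 14C-labelled compound orally (80 μCi/kg) in 3% EtOH-7% Tween 80-90% saline. Urine, feces and bile collected for 18 h, cages washed with methanol-water, animals autopsied; radioactivity per matrix by liquid scintillation counting as mean % of dose.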

[15] = Drug metabolism in bile duct cannulated Sprague-Dawley rat assessed as radioactive drug recovery in urine at 35 mg/kg, po after 18 hrs; assay type: ADME, organism-based; set-up: dose 35 mg/kg, route oral; details: in vivo; in short: as §5
[16] = Drug metabolism in bile duct cannulated Sprague-Dawley rat assessed as radioactive drug recovery in feces at 35 mg/kg, po after 18 hrs; assay type: ADME, organism-based; set-up: dose 35 mg/kg, route oral; details: in vivo; in short: as §5
[17] = Drug metabolism in bile duct cannulated Sprague-Dawley rat assessed as radioactive drug recovery in gastrointestinal tract at 35 mg/kg, po after 18 hrs; assay type: ADME, organism-based; set-up: dose 35 mg/kg, route oral; details: in vivo; in short: as §5
[18] = Drug metabolism in bile duct cannulated Sprague-Dawley rat assessed as radioactive drug recovery in carcass at 35 mg/kg, po after 18 hrs; assay type: ADME, organism-based; set-up: dose 35 mg/kg, route oral; details: in vivo; in short: as §5
Rattus norvegicus [19] = test: Drug metabolism in bile duct cannulated Sprague-Dawley rat assessed as radioactive drug recovery at 35 mg/kg, po after 18 hrs; assay type: ADME, organism-based; set-up: dose 35 mg/kg, route oral; details: in vivo; in short: as §5
Rattus norvegicus [20] = test: Toxicity in bile duct cannulated Sprague-Dawley rat assessed as incidence of adverse events at 35 mg/kg, po after 18 hrs; assay type: organism-based; set-up: dose 35 mg/kg, route oral; details: in vivo
In short: (§6)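 Male Sprague-Dawley rats, about 350 g, with jugular and bile-duct cannulae, allowed 1 week recovery; three per compound. Oral gavage 35 mg/kg in 3% EtOH-7% Tween 80-90% saline with 80 μCi/kg 14C tracer. Monitored 18 h. Plasma and blood-cell radioactivity measured by liquid scintillation counting and given as μg base equivalents/g.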

Rattus norvegicus [21] = test: Plasma concentration in bile duct cannulated Sprague-Dawley rat at 35 mg/kg, po after 0.5 hrs; assay type: ADME, organism-based; set-up: dose 35 mg/kg, route oral; details: in vivo; in short: as §6
Rattus norvegicus [22] = test: Plasma concentration in bile duct cannulated Sprague-Dawley rat at 35 mg/kg, po after 1 hr; assay type: ADME, organism-based; set-up: dose 35 mg/kg, route oral; details: in vivo; in short: as §6
Rattus norvegicus [23] = test: Plasma concentration in bile duct cannulated Sprague-Dawley rat at 35 mg/kg, po after 2 hrs; assay type: ADME, organism-based; set-up: dose 35 mg/kg, route oral; details: in vivo; in short: as §6
Rattus norvegicus [24] = test: Plasma concentration in bile duct cannulated Sprague-Dawley rat at 35 mg/kg, po after 3 hrs; assay type: ADME, organism-based; set-up: dose 35 mg/kg, route oral; details: in vivo; in short: as §6
Rattus norvegicus [25] = test: Plasma concentration in bile duct cannulated Sprague-Dawley rat at 35 mg/kg, po after 4 hrs; assay type: ADME, organism-based; set-up: dose 35 mg/kg, route oral; details: in vivo; in short: as §6
Rattus norvegicus [26] = test: Plasma concentration in bile duct cannulated Sprague-Dawley rat at 35 mg/kg, po after 6 hrs; assay type: ADME, organism-based; set-up: dose 35 mg/kg, route oral; details: in vivo; in short: as §6
Blood [27] = test: Drug level in bile duct cannulated Sprague-Dawley rat blood at 35 mg/kg, po after 0.5 hrs; assay type: ADME, organism-based; set-up: dose 35 mg/kg, route oral; details: in vivo
In short: (§7)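 Male Sprague-Dawley rats (~350 g), jugular vein and bile duct cannulated, 1 week recovery; three per compound dosed by oral gavage with 35 mg/kg in 3% EtOH-7% Tween 80-90% normal saline plus 80 μCi/kg 14C tracer. Plasma and blood cells sampled over 18 h; radioactivity by liquid scintillation, reported as mean μg base equivalents/g.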

Blood [28] = test: Drug level in bile duct cannulated Sprague-Dawley rat blood at 35 mg/kg, po after 1 hr; assay type: ADME, organism-based; set-up: dose 35 mg/kg, route oral; details: in vivo; in short: as §7
Blood [29] = test: Drug level in bile duct cannulated Sprague-Dawley rat blood at 35 mg/kg, po after 2 hrs; assay type: ADME, organism-based; set-up: dose 35 mg/kg, route oral; details: in vivo; in short: as §7
Blood [30] = test: Drug level in bile duct cannulated Sprague-Dawley rat blood at 35 mg/kg, po after 3 hrs; assay type: ADME, organism-based; set-up: dose 35 mg/kg, route oral; details: in vivo; in short: as §7
Blood [31] = test: Drug level in bile duct cannulated Sprague-Dawley rat blood at 35 mg/kg, po after 4 hrs; assay type: ADME, organism-based; set-up: dose 35 mg/kg, route oral; details: in vivo; in short: as §7
Blood [32] = test: Drug level in bile duct cannulated Sprague-Dawley rat blood at 35 mg/kg, po after 6 hrs; assay type: ADME, organism-based; set-up: dose 35 mg/kg, route oral; details: in vivo; in short: as §7
Blood [33] = test: Drug level in bile duct cannulated Sprague-Dawley rat blood at 35 mg/kg, po after 18 hrs; assay type: ADME, organism-based; set-up: dose 35 mg/kg, route oral; details: in vivo; in short: as §7
Rattus norvegicus [34] = test: Plasma concentration in bile duct cannulated Sprague-Dawley rat at 35 mg/kg, po after 18 hrs; details: in vivo

Drug uptake [14] [%] | Drug uptake [15] [%] | Drug uptake [16] [%] | Drug uptake [17] [%] | Drug uptake (Rattus norvegicus [19]) [%] | Cp (Rattus norvegicus [21]) [ug base equiv/g] | Cp (Rattus norvegicus [22]) [ug base equiv/g] | Cp (Rattus norvegicus [23]) [ug base equiv/g] | Cp (Rattus norvegicus [24]) [ug base equiv/g] | Drug uptake (Blood [27]) [ug base equiv/g] | Drug uptake (Blood [28]) [ug base equiv/g] | Drug uptake (Blood [29]) [ug base equiv/g] | Drug uptake (Blood [30]) [ug base equiv/g] | Drug uptake (Blood [31]) [ug base equiv/g] | Drug uptake (Blood [32]) [ug base equiv/g] | Drug uptake (Blood [33]) [ug base equiv/g] | Cp (Rattus norvegicus [34]) [ug base equiv/g] | Compound | Activity (Rattus norvegicus [20]) | other results
– | – | – | – | – | – | – | – | – | – | – | – | – | – | – | – | – | Cn1cncc1CN1CC(N(CC2CCN(C(=O)OC(C)(C)C)CC2)S(=O)(=O)c2ccccn2)Cc2cc(C#N)ccc21 (configuration not stated) | – | Papp A→B [1]: 15.5 ×10⁻⁶ cm/s; AUC [2]: 11.8 µM·h; half-life [3]: 54 min; half-life [4]: 10 min; AUC [5]: 30.1 µM·h; Cmax [6]: 6.3 µM; half-life [7]: 151 min; IC50 [8]: 1.5 nM; EC50 (Plasmodium falciparum [9]): 155 nM; EC50 (Plasmodium falciparum [10]): 180 nM; AUC [11]: 0.967 µM·h; half-life [12]: 55 min; bioavailability [13]: 124%
26.2 | 4.3 | 26.7 | 18.2 | 92.2 | 1.5 | 2.01 | 2.14 | 2.2 | 0.442 | 0.909 | 1.03 | 0.821 | 0.729 | 0.623 | 0.344 | 0.34 | Cn1cncc1CN1CC(N(CC2CCN(C(=O)OC(C)(C)C)CC2)S(=O)(=O)c2ccccn2)Cc2cc([14C]#N)ccc21 (configuration not stated) | Non-toxic | Drug uptake [18]: 9.7%; Cp (Rattus norvegicus [25]): 1.92 ug base equiv/g; Cp (Rattus norvegicus [26]): 1.23 ug base equiv/g
27.1 | 1.6 | 33.7 | 40.3 | 104 | 1.38 | 1.36 | 0.723 | 0.237 | 0.566 | 0.493 | 0.344 | 0.221 | 0.073 | 0.063 | 0.243 | 0.351 | Cn1cncc1CN1CC(N(CCn2cccc2)S(=O)(=O)c2ccccn2)Cc2cc([14C]#N)ccc21 (configuration not stated) | Non-toxic | –
